Bioassay records deposited in PubChem BioAssay by Broad Institute.
SIRT5 block = SIRT5 desuccinylase inhibitors, primary screen, biochemical, fluorescence imaging, single point, set 5; AID 652115, 2013; 1.1% of 330,000 active; inhibition, % at 15 µM; Purified SirT5, succinyl-peptide AMC, trypsin-coupled fluorescence; NAD-dependent protein deacylase sirtuin-5, mitochondrial (Homo sapiens), Q9NXA8; in the data active means inhibition above about 15%
AF4-AF9 inh = inhibitors of AF4 peptide binding to AF9, primary screen, biochemical, AlphaScreen, biotin-AF4 peptide, FLAG-AF9, single point; Protein AF-9 (Homo sapiens), P42568; inhibition, % at 10 µM; 0.47% of 350,000 active; AID 651704, 2012;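 active means every replicate reaching a set inhibition limit, whatever the replicate mean, cut at about 25% in these data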;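 further: 0% = plate neutral control median and 100% = total signal loss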
Target sequence (P42568 whole entry, looked up): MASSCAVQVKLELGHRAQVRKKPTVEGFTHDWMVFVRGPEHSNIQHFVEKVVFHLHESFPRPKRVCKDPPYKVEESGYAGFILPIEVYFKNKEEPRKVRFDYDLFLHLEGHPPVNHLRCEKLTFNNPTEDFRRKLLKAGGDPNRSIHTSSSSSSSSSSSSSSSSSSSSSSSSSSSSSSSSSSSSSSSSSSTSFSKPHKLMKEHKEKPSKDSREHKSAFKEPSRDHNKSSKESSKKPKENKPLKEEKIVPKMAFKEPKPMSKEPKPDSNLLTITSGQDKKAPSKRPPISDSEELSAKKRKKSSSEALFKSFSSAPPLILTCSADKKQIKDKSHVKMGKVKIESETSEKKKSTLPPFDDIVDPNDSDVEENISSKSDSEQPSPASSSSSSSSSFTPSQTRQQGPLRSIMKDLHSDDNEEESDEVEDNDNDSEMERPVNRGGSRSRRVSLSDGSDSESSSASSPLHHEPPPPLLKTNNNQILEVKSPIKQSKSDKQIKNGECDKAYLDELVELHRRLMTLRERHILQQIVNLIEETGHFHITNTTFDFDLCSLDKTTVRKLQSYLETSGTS
Ecoli rRNA inh = reduced GFP signal of wild-type E. coli, primary screen, bacterial rRNA inhibitor project, GFP/RFP fluorescence, OD600, single point. E. coli WT GFP vs humanized-ribosome RFP mutants, 24 h; active compounds read low; DMSO median 0, no signal -100. GFP signal change (wild-type ribosome), % (test concentration not listed). 1.6% of 350,000 active;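 active means significant combined selectivity score with lowered wild-type GFP, culture density cut under 30%, mutant RFP and density less affected; inactive means any of these conditions unmet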
E-selectin induc = E-selectin induction in HUVECs, primary screen, imaging, HUVEC, immunofluorescence imaging, single point; P16581; normalized: neutral wells 0, TNF-alpha wells 100; activation, % at 7.58 µM; 0.37% of 260,000 active;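 active means mean E-selectin-positive cell signal at least 10% of the positive control, reached in at least 60% of replicates, without over 20% cell loss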
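Test system: HUVEC; input: 3,000 HUVEC/well; measured by: immunofluorescence imaging; read-out: % PE-positive cells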
S100A4 MyoIIA = inhibitors of S100A4-myosin IIA peptide binding, primary screen, biochemical, fluorescence polarization, TAMRA-MyoIIA peptide; inhibition, % at 10.7 µM; 0.14% of 360,000 active; AID 652163, 2013; Protein S100-A4 (Homo sapiens), P26447;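 active means mean inhibition of at least 70% across replicates, with every replicate also reaching that level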
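Test system: S100A4 monomer protein. Medium: HEPES buffer with Ca2+, pH 7.2. Reagent: fluorescent myosin IIA peptide, 5 nM. Compound dosing: single-point compound testing. Timing: 5 min between mix addition and reading. Benchmarks: DMSO neutral and TFP positive wells.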
ERAP1 inh = human ERAP1 aminopeptidase inhibitors, primary screen, biochemical, single point, plate reader. Endoplasmic reticulum aminopeptidase 1 (Homo sapiens), Q9NZ08. recombinant ERAP1, Leu-AMC fluorescence, 60 min. inhibition, % at 10.7 µM. 0.15% of 340,000 active;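 active means mean replicate inhibition of at least 30%, or all replicates individually reaching that 30% level; inactive means mean below 30% and not every replicate reaching it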;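 further: 0% = neutral control wells and 100% = L-leucinethiol positive control wells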
* marks the source's active call; other numbers are inactive results; ? = inconclusive; . = no result shown. Hits are enriched below; roughly 3.4% of the tested compounds scored in any of these assays.

SMILES | SIRT5 block | AF4-AF9 inh | Ecoli rRNA inh | E-selectin induc | S100A4 MyoIIA | ERAP1 inh
COC(=O)c1sccc1NC(=O)C1CC(C)=C(C)CC1C(=O)O (centres undefined) | -0.1 | 30.2* | -5.3 | 2.5 | -10.1 | 18.0
Cc1nnc(Cl)c2nn(-c3ccccc3)c(C)c12 | 2.1 | 6.1 | 18.6 | . | -5.4 | 4.7
O=C(C[C@H]1CC[C@@H]2[C@H](COC[C@H](O)CN2S(=O)(=O)c2ccc(F)cc2)O1)NCC1CCCCC1 | 7.8 | 28.2* | -5.0 | 0.2 | -4.0 | -3.4
CCN(CC)c1ccc(/C=C/c2cccc[n+]2C)c(OC)c1 | 1.7 | 9.7 | 6.2 | . | ? | 9.8
O=C(NC1CCC1)[C@@H]1[C@@H](CO)[C@@H]2Cn3c(cccc3=O)[C@H]1N2Cc1cc(F)ccc1F | . | . | 1.7 | -0.5 | . | .
COc1cc2c(cc1OC)CN(Cc1ccccc1)CC2 | -3.1 | -5.2 | 16.6 | . | 26.0 | 3.3
Cc1ccc(S(=O)(=O)Nc2ccc3c(c2)C(=O)N([C@H](C)CO)C[C@@H](C)[C@@H](CN(C)CC2CCCCC2)OCCCC[C@H](C)O3)cc1 | 17.5* | 7.2 | -18.9 | -0.1 | 5.1 | -1.2
C[C@@H]1CCCCO[C@@H](CN(C)C(=O)c2ccncc2)[C@@H](C)CN([C@H](C)CO)C(=O)c2cc(NC(=O)c3ccccc3)ccc2O1 | 2.9 | -6.1 | 2.7 | 0.2 | 9.5 | 1.4
O=C([C@@H]1[C@@H](CO)[C@@H]2Cn3c(cccc3=O)[C@H]1N2CC1CCCCC1)N1CCOCC1 | 12.3 | -1.2 | 0.7 | -0.2 | 56.5 | 2.1
CC(NC(=O)c1ccc(CS(=O)(=O)c2ccc(Cl)cc2)o1)c1ccc2c(c1)OCCO2 (centres undefined) | -1.1 | 8.2 | -17.1* | . | -2.6 | 3.0
CCOC(=O)C1CCN(C2=NC(=O)/C(=C/c3ccccc3OC)S2)CC1 | -1.3 | 2.9 | -24.1* | 1.1 | 1.4 | 0.0
CCc1ccc(NC2=CC(=O)C(=O)c3ccccc32)cc1 | 2.1 | 10.4 | -24.4* | -1.4 | -2.0 | -5.8
CN1C(=O)c2cc(NC(=O)c3cccc(F)c3)ccc2OC[C@@H]2O[C@@H](CC(=O)NCC3CC3)CC[C@@H]21 | -0.5 | -1.3 | 1.7 | 0.1 | -25.7 | -6.3
COC(=O)C[C@H]1CC[C@@H](NS(=O)(=O)c2ccc(OC)cc2)[C@H](CO)O1 | -1.1 | -2.6 | 1.4 | -0.3 | 0.8 | -0.8
Cc1c(-c2ccc(OCCN3CCOCC3)cc2)c(=O)oc2ccc3ccccc3c12 | 18.6* | -2.7 | 1.6 | 0.0 | -2.9 | -3.2
O=C(C[C@H]1C=C[C@H](NS(=O)(=O)c2ccccc2)[C@H](CO)O1)N1CCC(Cc2ccccc2)CC1 | -4.0 | 0.3 | -2.4 | -0.2 | -10.2 | .
C[C@@H]1CN([C@H](C)CO)C(=O)c2cc(Br)cnc2O[C@H]1CN(C)C(=O)c1ccccc1F | -0.2 | -16.6 | -1.4 | -0.5 | -1.2 | -0.1
COc1ccc(N(CC(=O)Nc2ccc(F)c(F)c2)S(=O)(=O)c2c(C)n[nH]c2C)cc1 | -0.7 | -0.7 | -25.6* | . | -2.1 | -0.9
CC1CC2C(C(O)CC3(C)C2CCC3(O)C(=O)CO)C2(C)C=CC(=O)C=C12 (centres undefined) | 34.7* | -2.0 | 2.7 | 0.0 | 1.2 | -0.7
NS(=O)(=O)c1ccc(CCNC(=O)c2ccc(C#CC3(O)CCCCC3)cc2)cc1 | 111.5* | -6.0 | -13.1 | -0.2 | 4.7 | 1.7
COC(=O)c1ccccc1NC(=O)c1nc(S(=O)(=O)Cc2ccccc2)ncc1Cl | -0.8 | -3.0 | 4.9 | 2.1 | 2.0 | 1.0
O=C(C1CCOCC1)N1CC(=O)N2[C@H](CO)[C@@H](c3ccc(C#CCc4ccccc4)cc3)[C@H]2C1 | 16.5* | 1.2 | 2.9 | -0.2 | -0.8 | -2.2
C(=C\c1sc(Nc2ccccc2)n[n+]1-c1ccccc1)/c1ccccc1 | . | 30.7* | -3.2 | 0.0 | -2.3 | .
CC(C)(C)[S@](=O)N1Cc2cc(C(=O)N3CCOCC3)nc(-c3cccc(Br)c3)c2[C@@H]1CCO | 6.9 | 6.4 | -1.0 | 0.3 | -25.5 | -0.6
